In brackets after ≈: the same amount, converted by molar mass. Activity calls are given as the source filed them. The calls are words filed in the database; no cut-off is given here.
What was measured:
[1] = Half-life in NMRI mouse at 60 mg/kg, sc; assay type: ADME, organism-based; design: dose 60 mg/kg, route subcutaneous; conditions: in vivo
Summary of the method: (§1)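 Single subcutaneous DCX doses given to NMRI mice. Blood was collected into EDTA tubes, and plasma drug was assayed by microbiological bioassay with S. lutea ATCC 9391 (detection limit 1.5 mg/liter, linear to 100 mg/liter). Values came from noncompartmental analysis. Terminal half-life was fitted monoexponentially to the last four time points. AUC24 combined the trapezoidal rule over mean points with exact integration of the fitted curve extrapolated to 24 h.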

[2] = Cmax in NMRI mouse at 300 mg/kg, sc; assay type: ADME, organism-based; design: dose 300 mg/kg, route subcutaneous; conditions: in vivo
Summary of the method: (§2)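 Single subcutaneous dicloxacillin doses were given to NMRI mice. EDTA plasma was assayed by microbiological bioassay with S. lutea ATCC 9391 (detection limit 1.5 mg/liter, linear to 100 mg/liter, CV ~5%). Cmax was obtained by noncompartmental analysis.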

[3] = Ratio of fAUC (24 hrs) in NMRI mouse at 300 mg/kg administered every 12 hrs to MIC for Staphylococcus aureus E19977; assay type: functional
Summary of the method: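 Modeled free AUC over 24 h divided by the MIC, not measured directly. Single subcutaneous DCX doses were given to NMRI mice, and plasma was assayed by S. lutea bioassay. Noncompartmental analysis used trapezoidal mean points plus a fitted monoexponential extrapolated to 24 h. Free fraction came from a square-root fit to plasma ultrafiltration binding (10–400 mg/liter spike, 1 h, 37°C). The MIC was measured by broth microdilution at pH 7.4.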

[4] = system: Staphylococcus aureus; test: Bacteriostatic activity against Staphylococcus aureus E19977 after 24 hrs; assay type: functional
Summary of the method: (§3)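 Extracellular broth time- and concentration-kill test. The inoculum was ~10⁶ CFU/ml, exposed to a wide range of DCX concentrations, with CFU counted after 5 and 24 h. The read-out was Δlog CFU/ml versus time zero (mean ± SD, n = 3). A sigmoidal fit with slope 1 gave Emax and EC50. Cstatic was read by graphical interpolation as the concentration giving no change from the inoculum.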

[5] = system: Staphylococcus aureus; test: Bactericidal activity against Staphylococcus aureus ATCC 25923 assessed as log reduction in bacterial count at 100 times MIC after 5 hrs by time-kill assay; assay type: functional
Summary of the method: (§4)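 Broth time-kill: MSSA at 10⁶ CFU/ml exposed to a wide range of dicloxacillin concentrations. CFU counted after 5 and 24 h and expressed as change in log₁₀ CFU/ml from time zero. Multiples refer to the MIC by CLSI microdilution at pH 7.4. n = 3.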

[6] = Ratio of fCmax in NMRI mouse at 300 mg/kg administered every 12 hrs to MIC for Staphylococcus aureus E19977; assay type: functional
Summary of the method: (§5)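 Free Cmax/MIC was modelled, not measured. Single-dose subcutaneous plasma curves from NMRI mice were projected to the multiple-dose regimens. Free fraction came from a square-root fit of unbound fraction versus total concentration. Binding was measured by ultrafiltration of mouse plasma spiked with 10–400 mg/liter and held 1 h at 37°C. MIC was for strain E19977.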

[7] = Ratio of fCmax in NMRI mouse at 200 mg/kg administered every 6 hrs to MIC for Staphylococcus aureus E19977; assay type: functional; summary of the method: as §5
[8] = Ratio of fAUC (24 hrs) in NMRI mouse at 120 mg/kg administered every 6 hrs to MIC for Staphylococcus aureus E19977; assay type: functional
Summary of the method: (§6)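 Free-drug AUC24/MIC was modelled for repeated subcutaneous regimens. Single-dose NMRI plasma concentration-time curves were combined with the best-fitting square-root expression for the concentration-dependent free fraction. The result was divided by the E19977 MIC.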

[9] = system: Staphylococcus aureus; test: Bacteriostatic activity against Staphylococcus aureus ATCC 25923 infected in human THP-1 cells at compound MIC after 24 hrs; assay type: functional, organism-based
Summary of the method: (§7)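 Human THP-1 macrophages were infected with opsonized S. aureus at 4 bacteria per macrophage for 45 min. Non-phagocytized bacteria were removed by washing and a brief incubation in PBS with gentamicin 50 mg/liter. Cells were then incubated up to 24 h with DCX over a wide range of extracellular concentrations. The read-out was Δlog CFU per mg cell protein versus time zero (n = 3), with sigmoidal fitting and Cstatic by interpolation.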

[10] = system: Staphylococcus aureus; test: Bacteriostatic activity against Staphylococcus aureus ATCC 25923 after 24 hrs; assay type: functional; summary of the method: as §3
[11] = system: Staphylococcus aureus; test: Antimicrobial activity against Staphylococcus aureus ATCC 25923 infected in human THP-1 cells after 24 hrs; assay type: functional, organism-based; conditions: ATCC 25923, THP-1, 24 h; summary of the method: as §7
[12] = Ratio of fCmax in NMRI mouse at 80 mg/kg to MIC for Staphylococcus aureus E19977
[13] = Cmax in NMRI mouse at 30 mg/kg, sc; assay type: ADME, organism-based; design: dose 30 mg/kg, route subcutaneous; conditions: in vivo; summary of the method: as §2
[14] = Ratio of fCmax in NMRI mouse at 120 mg/kg administered every 6 hrs to MIC for Staphylococcus aureus E19977; assay type: functional; summary of the method: as §5
[15] = system: Staphylococcus aureus; test: Bacteriostatic activity against Staphylococcus aureus ATCC 25923 infected in human THP-1 cells at 100 times MIC after 5 hrs; assay type: functional, organism-based; summary of the method: as §7
[16] = system: Staphylococcus aureus; test: Bactericidal activity against Staphylococcus aureus E19977 infected in human THP1 cells assessed as log reduction in bacterial count at 10 times MIC after 24 hrs by time-kill assay; assay type: functional, THP-1
Summary of the method: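 Intracellular model in THP-1 macrophages: opsonized S. aureus was added at 4 bacteria per macrophage for 45 min. Non-phagocytized bacteria were removed by washing and brief PBS incubation with gentamicin (50 mg/liter). Cells were then incubated up to 24 h with a wide range of extracellular dicloxacillin concentrations. Result is change in log₁₀ CFU per mg cell protein from time zero. n = 3.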

[17] = system: Staphylococcus aureus; test: Bactericidal activity against Staphylococcus aureus E19977 assessed as log reduction in bacterial count at 100 times MIC after 24 hrs by time-kill assay; assay type: functional; summary of the method: as §4
[18] = fT>MIC in Staphylococcus aureus E19977 infected NMRI mouse at 120 mg/kg administered every 6 hrs; assay type: functional
Summary of the method: (§8)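 Calculated percentage of 24 h at steady state that free plasma DCX exceeds the strain MIC (microdilution, pH 7.4). Concentrations were simulated from single subcutaneous dose plasma curves in NMRI mice (S. lutea bioassay), adjusted with a square-root model of concentration-dependent free fraction from ultrafiltration. The regimen was dosed subcutaneously in mice infected intraperitoneally with 10^7.4 CFU, and peritoneal CFU were read after 24 h of therapy.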

[19] = Ratio of fAUC (24 hrs) in NMRI mouse at 120 mg/kg administered every 3 hrs to MIC for Staphylococcus aureus E19977; assay type: functional; summary of the method: as §6
[20] = Half-life in NMRI mouse at 300 mg/kg, sc; assay type: ADME, organism-based; design: dose 300 mg/kg, route subcutaneous; conditions: in vivo; summary of the method: as §1
[21] = fT>MIC in Staphylococcus aureus E19977 infected NMRI mouse at 80 mg/kg administered every 8 hrs; assay type: functional; summary of the method: as §8
[22] = system: Staphylococcus aureus; test: Bacteriostatic activity against Staphylococcus aureus E19977 at MIC between 5 to 24 hrs; assay type: functional, organism-based; summary of the method: as §3
[23] = AUC (24 hrs) in NMRI mouse at 300 mg/kg, sc; assay type: ADME, organism-based; design: time < 24 hr, dose 300 mg/kg, route subcutaneous; conditions: plasma; summary of the method: as §1
[24] = Ratio of fCmax in NMRI mouse at 400 mg/kg administered every 12 hrs to MIC for Staphylococcus aureus E19977; assay type: functional; summary of the method: as §5
[25] = fT>MIC in Staphylococcus aureus E19977 infected NMRI mouse at 120 mg/kg administered every 24 hrs; assay type: functional; summary of the method: as §8
[26] = fT>MIC in Staphylococcus aureus E19977 infected NMRI mouse at 120 mg/kg administered every 3 hrs; assay type: functional; summary of the method: as §8

`Cc1onc(-c2c(Cl)cccc2Cl)c1C(=O)N[C@@H]1C(=O)N2[C@@H]1SC(C)(C)[C@@H]2C(=O)O` [DICLOXACILLIN] showed a half-life [1] of 25 min, a Cmax [2] of 529 µg/mL and a fAUC/MIC [3] of 439.15 h. The Activity [4] was 0.43 mg/L, the FC [5] was less than 1 and the Ratio [6] was 196.76. For the same compound, the Ratio [7] was 101.92, the fAUC/MIC [8] was 175.82 h and the Activity [9] was “Active”. For the same compound, the Activity [10] was 0.07 mg/L, the EC50 [11] was 0.04 µg/mL (≈ 0.085 µM) and the Ratio [12] was 30.64. For the same compound, the Cmax [13] was 36 µg/mL, the Ratio [14] was 61.6 and the Activity [15] was “Active”. The FC [16] was less than 1, the FC [17] was 3 and the “fT>MIC” value [18] was 37.78%. The fAUC/MIC [19] was 350.73 h, the half-life [20] was 30 min and the “fT>MIC” value [21] was 25%. The Activity [22] was “Active”, the AUC at 24 h [23] was 726 µg·h/mL and the Ratio [24] was 291.53. For the same compound, the “fT>MIC” value [25] was 9.44% and the “fT>MIC” value [26] was 75.56%.

Source: ChEMBL document CHEMBL1255483, “Intra- and extracellular activities of dicloxacillin against Staphylococcus aureus in vivo and in vitro” (Antimicrob Agents Chemother, 2010)
